pIC50: −log10 of the molar value. The source made the active and inactive calls. No cut-off for these calls is given here.
What was measured:
[1] = Cytotoxicity against human U87 cells after 72 hrs by MTS assay; format: functional, cell-based, U-87MG ATCC; conditions: U-87 MG
Summary of the method: (§1)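 Monolayer cultures kept at 37 °C, 5% CO2, humidified, grown to 75–90% confluence; U87 and U251 maintained in DMEM with 10% FBS. Seeded at 2,500 cells/well and left about 6 h, then drug-containing medium added at various concentrations for 72 h. Viable cells read by MTS colorimetry at 490 nm. Triplicate, two separate occasions; IC50 from best-fit sigmoidal dose–response curves.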

[2] = system: U-251; assay: Cytotoxicity against human U251 cells after 72 hrs by MTS assay; format: functional, cell-based; conditions: U-251, 72 h; summary of the method: as §1
[3] = system: U-251; assay: Increase in HSP32 expression in human U251 cells incubated for 24 hrs in presence of N-acetylcysteine by Western blotting method; format: functional, cell-based
[4] = system: MRC5; assay: Cytotoxicity against human MRC5 cells after 72 hrs by MTS assay; format: cell-based; conditions: MRC5, 72 h
[5] = system: U-251; assay: Increase in HSP70 expression in human U251 cells at 5 uM incubated for 24 hrs in presence of N-acetylcysteine by Western blotting method; format: functional, cell-based
[6] = Cytotoxicity against human MDA1986 cells after 72 hrs by MTS assay; format: functional, cell-based; conditions: MDA1986, 72 h; summary of the method: as §1
[7] = system: U-251; assay: Increase in HSP32 expression in human U251 cells incubated for 24 hrs by Western blotting method; format: functional, cell-based
Summary of the method: (§2)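 U251 glioblastoma cells plated to stay subconfluent at harvest, grown overnight, then exposed to 0, 0.1, 0.5, 1 and 5 μM of each withanolide for 24 h. Lysates quantified, run on SDS-PAGE, transferred to nitrocellulose and immunoblotted for total HSP32 and HSP70. β-actin served as the loading control.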

[8] = system: MRC5; assay: Selectivity index, ratio of IC50 for human MRC5 cells to IC50 for human U87 cells; format: functional
Summary of the method: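 MTS viability assay. MRC-5 fibroblasts and U87 glioblastoma cells were seeded at 2,500 cells/well and left about 6 h. Drug-containing media at a range of concentrations was then added, with 72 h further incubation at 37 °C in 5% CO2. Absorbance was read at 490 nm, in triplicate on two occasions. IC50s came from sigmoidal dose-response fits, and the index is the MRC-5/U87 IC50 ratio.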

[9] = system: U-251; assay: Increase in HSP70 expression in human U251 cells at 5 uM incubated for 24 hrs by Western blotting method; format: functional, cell-based; summary of the method: as §2

Compound: C=C1C(=O)O[C@@H]2C[C@]1(C)OC[C@H]2[C@H]1CC[C@H]2[C@@H]3CC=C4CC=CC(=O)[C@]4(C)[C@H]3CC[C@]12C [WITHAMETELIN]
- pIC50 [1]: 6.00
- pIC50 [2]: 5.66
- Activity [3]: inactive
- pIC50 [4]: 5.29
- Activity [5]: inactive
- pIC50 [6]: 5.57
- Activity [7]: Dose-dependent effect
- Ratio IC50 [8]: 5.1
- Activity [9]: Active

Compound: CC1=C(CO)C(=O)O[C@@H]([C@@H](C)[C@H]2CC[C@H]3[C@@H]4C[C@H]5O[C@]56[C@@H](O)C=CC(=O)[C@]6(C)[C@H]4CC[C@]23C)C1 [WITHAFERIN A]
- pIC50 [1]: 5.96
- pIC50 [2]: 6.16
- pIC50 [4]: 6.70
- pIC50 [6]: 6.10
- Ratio IC50 [8]: 0.19

Compound: C=C1C(=O)O[C@@H]2C[C@]1(C)OC[C@H]2[C@H]1CC[C@H]2[C@@H]3C[C@@H](O)[C@@]4(O)CC=CC(=O)[C@]4(C)[C@H]3CC[C@]12C [WITHAMETELIN O]
- pIC50 [1]: 5.96
- pIC50 [2]: 5.55
- Activity [3]: inactive
- pIC50 [4]: 5.34
- pIC50 [6]: 5.52
- Activity [7]: Dose-dependent effect
- Ratio IC50 [8]: 4.1

Compound: C=C1C(=O)O[C@@H]2C[C@]1(C)OC[C@H]2[C@H]1CC[C@H]2[C@@H]3C[C@H]4O[C@]45CC=CC(=O)[C@]5(C)[C@H]3CC[C@]12C [WITHAMETELIN F]
- pIC50 [1]: 6.25
- pIC50 [2]: 5.85
- Activity [3]: inactive
- pIC50 [4]: 5.48
- Activity [5]: inactive
- pIC50 [6]: 5.82
- Activity [7]: Dose-dependent effect
- Ratio IC50 [8]: 6
- Activity [9]: Active

Compound: C=C1C(=O)O[C@@H]2C[C@@]1(C)OC[C@H]2[C@H]1CC[C@H]2[C@@H]3C[C@@H](O)[C@@]45C[C@H]4CC(=O)[C@]5(C)[C@H]3CC[C@]12C [WITHAWRIGHTOLIDE]
- pIC50 [1]: 5.82
- pIC50 [2]: 5.44
- Activity [3]: inactive
- pIC50 [4]: 5.25
- pIC50 [6]: 5.51
- Activity [7]: Dose-dependent effect
- Ratio IC50 [8]: 3.8

Compound: C=C1C(=O)O[C@@H]2C[C@]1(C)OC[C@H]2[C@H]1CC[C@H]2[C@@H]3CC=C4CC=CC(=O)[C@]4(C)[C@H]3C[C@@H](O)[C@]12C [WITHAMETELIN L]
- pIC50 [1]: 6.24
- pIC50 [2]: 5.89
- Activity [3]: inactive
- pIC50 [4]: 5.38
- Activity [5]: inactive
- pIC50 [6]: 5.64
- Activity [7]: Dose-dependent effect
- Ratio IC50 [8]: 7.4
- Activity [9]: Active
